Screening data deposited in PubChem by several laboratories.
TRPC4 block = inhibitors of mouse TRPC4 channel, primary screen, Fluo4 calcium, HEK293 TRPC4beta/mu-opioid cells; DAMGO-evoked Fluo4 calcium flux; hits give low values; 300,000 compounds, 0.39% hits; B-score at 10 µM;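 active = B-score over 3 SD under the library average, no early fluorescence shift, positive overall ratio signal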
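Material: HEK293 cells with stable TRPC4beta plus mu-opioid receptor expression / Probe or stimulus: DAMGO in two steps, submaximal then maximal / Compound: single concentration per test compound / Technique: kinetic Fluo4 fluorescence imaging of calcium influx / Read-out: per-well B score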
TRPC4 act = activators of mouse TRPC4 channel, primary screen, Fluo4 calcium, HEK293 TRPC4beta/mu-opioid cells. AID 2237, 2010. B-score at 10 µM. Short transient receptor potential channel 4 (Mus musculus), Q9QUQ5. 310,000 compounds, 0.49% hits. Fluo4 calcium fluorescence; hits give high values;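 active = B-score above 5 SD of library B-scores, and initial fluorescence ratio not above library mean plus 5 SD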;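 also: positive B-score marks a calcium rise read as TRPC4 activation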
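Test system: HEK293 cells stably co-expressing mouse TRPC4beta and mu-opioid receptor | Schedule: Fluo4 dye loading 45 min at room temperature, 110 s recording | Measured by: Kinetic Fluo4 calcium fluorescence, 5 s baseline at 1 Hz | Evaluation: B score of integrated ratio | Controls: Buffer (low) and maximal DAMGO (high)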
Platelet DG rel = inhibitors of platelet dense granule secretion, primary screen, cell-based, MLPCN, human platelets; human platelet-rich plasma, SFLLRN dense granule ATP release, luminescence; inhibition, %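 (compounds screened at 7.5 µM in platelet-rich plasma)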; 300,000 compounds, 0.22% hits; AID 1663, 2009;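 active = mean replicate score, as percent of positive control, at or above 50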
TRPC4 PAM = positive allosteric modulators of TRPC4, primary screen, cell-based, mouse TRPC4beta, HEK293 mu-opioid, Fluo-4 calcium. AID 2227, 2009. DAMGO EC20, Fluo-4 Ca2+ flux; hits give high values. B-score at 10 µM. 310,000 compounds, 0.42% hits;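 active = B-score of calcium response area above 5 SD of library B-scores, with initial fluorescence ratio within 5 SD of library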;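 also: B-score of integrated fluorescence ratio over time as area under calcium response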
TRPC6 act = mouse TRPC6 channel activators, primary screen, cell-based, HEK293, membrane potential dye | Short transient receptor potential channel 6 (Mus musculus), Q61143 | HEK293-TRPC6 membrane potential dye fluorescence; hits give high values | B-score at 10 µM | 310,000 compounds, 0.13% hits | AID 2550, 2010;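 active = B-score of the integrated fluorescence ratio above library mean plus 3 SD, and starting fluorescence ratio within library mean plus 5 SD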;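 also: higher score means more depolarization so channel activation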
TRPC6 inhibitor = mouse TRPC6 channel inhibitors, primary screen, cell-based, HEK293, membrane potential dye. ACh-evoked depolarization; hits give low values. B-score at 10 µM. 310,000 compounds, 1.1% hits;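 active = B-score under library mean minus 3 SD, initial fluorescence not abnormally high, positive integrated signal ratio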;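 also: B-score derived from integrated fluorescence ratio over the kinetic read; more negative B-score means stronger inhibition of depolarization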
Numbers without * were called inactive; i = inactive; . = not tested or not shown. Hits are enriched below; roughly 2.5% of the tested compounds scored in any of these assays.

SMILES	TRPC4 block	TRPC4 act	Platelet DG rel	TRPC4 PAM	TRPC6 act	TRPC6 inhibitor
CC(C)C1NC(C(=O)O)Cc2c1[nH]c1ccccc21 (configuration not stated)	-7*	i	-11	i	i	i
O=C(Nc1nnc(-c2ccc3c(c2)CCCC3)o1)c1ccccc1Cl	i	i	9	i	i	i
CCc1ccc(OCc2ccc(C(=O)NCc3ccccn3)o2)cc1	i	i	10	25*	i	i
O=C(NNC(=S)NC(=O)c1ccccc1)c1ccc([N+](=O)[O-])cc1	i	56*	0	i	i	i
CN1CCN(c2ccccc2NC(=O)c2ccc(-c3ccc(Cl)c(Cl)c3)o2)CC1	i	i	2	i	i	i
O=C(CCCN=C1NS(=O)(=O)c2ccccc21)OCC(=O)c1ccc(F)cc1	i	48*	-18	i	i	i
CC(Oc1ccc(Br)cc1)C(=O)NC1CCN(Cc2ccccc2)CC1 (configuration not stated)	i	i	8	i	i	i
c1ccc(-c2cc(CSc3nc4ccccc4[nH]3)on2)cc1	i	i	5	i	i	i
CC(C)=CCCC(C)CN1CCC(n2nccc2NC(=O)C2CCCC2)CC1 (configuration not stated)	-5*	i	-10	i	i	i
O=C(NCCS(=O)(=O)N1CCN(c2cccc(Cl)c2)CC1)c1cc(=O)c2ccccc2o1	i	i	3	i	i	i
CS(=O)(=O)Nc1nc2n(n1)C(c1ccccc1)CC(c1ccccc1)N2 (configuration not stated)	-6*	i	40	i	i	i
COc1ccc(C(=O)COc2ccc(F)cc2)c(O)c1C	i	i	0	i	i	i
O=C(CCCN1C(=O)/C(=C/c2ccccc2Cl)SC1=S)NNC(=O)c1ccccc1	i	i	0	i	i	i
CC(Oc1ccc(Br)cc1)C(=O)Nc1ccc(S(=O)(=O)N(C)C2CCN(C)CC2)cc1 (configuration not stated)	i	63*	-40	i	i	i
C/C(=N\NC(=O)COc1ccc(C#N)cc1)c1ccccc1OC(F)F	i	i	-9	i	i	i
CCCC1Cc2[nH]c(=O)c(C#N)cc2CO1 (configuration not stated)	i	i	7	i	i	i
c1ccc(-c2csc3ncnc(NCCN4CCOCC4)c23)cc1	i	i	5	i	i	i
O=C(NCc1ccccc1)C1=C[C@H](c2ccccc2)C[C@H](OCc2ccc(CO)cc2)O1	i	176*	-1	i	i	i
COc1cc(CC(C#N)(CO)c2nc3ccccc3[nH]2)ccc1OC(F)F (configuration not stated)	i	i	4	i	i	i
CCCCN(CC)CCCNC(=O)c1cc2c(-c3ccc(OC)c(OC)c3)nn(C)c2s1	i	82*	7	i	i	i
CCc1nc(SCC(=O)N2CCCc3ccccc32)c2oc3ccccc3c2n1	-5*	i	2	i	i	i
CCN(CC)CCNC(=O)c1cc2cc3ccc(OC)cc3nc2o1	i	i	1	i	i	i
CC(C)CCNC(=O)CCC(=O)NNc1nc2ccccc2c2nc(-c3ccccc3)nn12	i	i	0	23*	i	i
COCCN(CCOC)C(=O)c1cc2sc3ccccc3c2s1	i	i	3	13*	i	i
Cc1ccnc2ccc(SC(F)(F)F)cc12	i	i	1	i	i	i
SMILES	TRPC4 block	TRPC4 act	Platelet DG rel	TRPC4 PAM	TRPC6 act	TRPC6 inhibitor
CC1CC(C)CN(CCCNC(=O)c2ccc3c(SCC(=O)O)c4c(nc3c2)CCC4)C1 (configuration not stated)	i	76*	-2	i	i	i
COc1ccc(NC(=O)c2cccc(N3C(=O)C4CC=C(C)CC4C3=O)c2)c(OC)c1 (configuration not stated)	-6*	i	4	i	i	i
CC(C)n1c(SCC(=O)NC2CCCCC2)nnc1-c1ccco1	i	i	0	i	i	i
CCN(CCNC(=O)C1CCN(Cc2nc(-c3cccc(Cl)c3)oc2C)CC1)c1ccccc1	i	i	-5	i	i	i
O=[N+]([O-])c1ccccc1OCCCN1CCc2ccccc2C1	i	i	0	i	i	i
COC(=O)c1ccc(Oc2nc(SC)nc(N(C)C)n2)cc1	i	i	-7	i	i	i
C#CCCOC(=O)N1C2=NC(C(=O)OC)=C(C(=O)OC)[C@@H]3N(Cc4ccccc4)c4ccccc4[C@]23C[C@H]1C(=O)OC	i	i	0	10*	i	i
O=C(Cc1cccs1)Nc1ccc(F)cc1	i	i	3	i	i	i
COC(=O)[C@H](Cc1ccccc1)NC(=O)c1ccc2ccccc2n1	i	i	2	16*	i	i
CC1(C)CC(=O)C(C(C2=C(O)CC(C)(C)CC2=O)c2ccc(Cl)c([N+](=O)[O-])c2)C(=O)C1 (configuration not stated)	i	46*	23	i	i	i
CSc1nc(NCCCN(C)C)c2c3c(sc2n1)CN(C)CC3	i	i	-7	i	i	-7.8*
COCCn1c(SCC(=O)c2ccccc2)nc2ccccc2c1=O	-7*	i	1	i	i	i
Cn1ncc(C#N)c1/N=C/N(Cc1ccccc1)Cc1ccccc1	i	i	-4	16*	i	i
Cn1cc(S(=O)(=O)N2CCc3ccccc32)cc1C(=O)Nc1ccc(Cl)cc1	i	i	62*	i	i	i
CCN1CC(CN(C)Cc2cn(-c3cccc(C)c3)nc2-c2cccc(F)c2)CC1=O (configuration not stated)	i	73*	8	i	i	i
CCC(=O)N(CCc1ccccc1)Cc1cc2cccc(C)c2[nH]c1=O	i	i	-4	i	i	i
O=C1NC(CCc2ccccc2)C(=O)N1CCOc1cccc(Br)c1 (configuration not stated)	i	i	4	i	i	i
CC(C)c1[nH]nc2c1C(C1C=CCCC1)C(C#N)=C(N)O2 (configuration not stated)	i	i	-10	21*	i	i
CNC(=S)N1N=C(c2ccc(C)cc2)CC1c1cc(OC)ccc1OC (configuration not stated)	i	i	-3	17*	i	i
Cc1cc(C)n2c(nc3ccccc32)c1C(=O)NN	i	i	11	i	i	i
COc1ccc(N(CC(=O)N2CCc3ccccc3C2)S(C)(=O)=O)cc1Cl	i	i	0	i	i	i
CC1C(=O)N2CCCc3cc(NC(=O)C(=O)NCc4cccnc4)cc1c32 (configuration not stated)	i	i	-4	i	i	i
